Source: PubChem BioAssay
MC4R antagonist: antagonists of human melanocortin 4 receptor (MC4R) | P32245 | MC4R-expressing cells, MTII-stimulated cAMP, LANCE TR-FRET | inhibition, % at 6.5 µM | hit rate 0.48% among 360,000;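 active means inhibition above its plate's cutoff, the mean of tested wells on that plate plus 3 SD, cut at about 29% in these data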;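 further: 0% = Melanotan II alone and 100% = Melanotan II plus saturating MCL0020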
Target sequence (P32245 whole entry, looked up): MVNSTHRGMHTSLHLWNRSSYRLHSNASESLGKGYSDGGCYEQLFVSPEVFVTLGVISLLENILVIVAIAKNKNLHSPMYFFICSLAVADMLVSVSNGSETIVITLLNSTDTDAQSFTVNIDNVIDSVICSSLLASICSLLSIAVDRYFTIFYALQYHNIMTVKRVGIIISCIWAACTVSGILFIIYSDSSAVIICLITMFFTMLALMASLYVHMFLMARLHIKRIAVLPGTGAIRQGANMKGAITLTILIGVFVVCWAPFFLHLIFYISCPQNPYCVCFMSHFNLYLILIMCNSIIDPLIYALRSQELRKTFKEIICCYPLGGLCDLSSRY
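material = U2OS cells stably expressing human melanocortin 4 receptor (MC4R) | also added = Melanotan II challenge | dosing = single nominal compound dose of 6.5 µM | detection = TR-FRET with Eu-cAMP and labeled anti-cAMP, 671 nm | replication = singlicate | timing = compound 30 min, challenge 1 h, detection 1 h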
MC4R barr agon: human MC4R agonism via beta-arrestin | hit rate 0.98% among 360,000 | P32245 | U2OS MC4R beta-arrestin complementation, luminescence; percent of melanotan II response, DMSO zero | activation, % at 8.9 µM | AID 540308;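 active means activation above a per-plate cutoff, the mean activation of sample wells on that plate plus 3 SD, cut at about 8% in these data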
NTR1 ag: activates human neurotensin receptor 1; P30989; NTR1-U2OS beta-arrestin-GFP spot imaging, agonist mode; activation, % at 20 µM; hit rate 0.17% among 330,000;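 active means activation at or above 40% of the spot to cytoplasm intensity ratio, with at least 20 cells analyzed; inconclusive means wells under 20 cells, flagged as cytotoxic or low count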;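 further: 0% = DMSO without peptide and 100% = 100 nM NTR1 peptide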
AI-2 QS mod: modulates the Vibrio harveyi AI-2 quorum sensing system | hit rate 0.4% among 300,000 | Vibrio harveyi JMH597 AI-2 luminescence/OD600 ratio, 9 h; active compounds read low; strain lacks LuxN and CqsS sensors; 0 = neutral-control median | activity change, % at 7.5 µM; in the data active means activity change below about -75%, passing the limit was not always enough; inconclusive means no clear call, values can overlap the other calls;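 further: luminescence divided by OD600 gain over 9 h not by final OD600 alone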
Active calls of the source: *; ? = inconclusive; · = no result given. In the library only some 1.8% were active in any assay of this set; here they are far more common.

SMILES | MC4R antagonist | MC4R barr agon | NTR1 ag | AI-2 QS mod
O=c1cc(-c2ccc(O)c(O)c2)oc2cc(O[C@@H]3O[C@H](CO)[C@@H](O)[C@H](O)[C@H]3O)cc(O)c12 | -9.5 | -0.6 | -1.5 | ·
Cc1ccc(NC(=O)CCCn2c(=S)[nH]c3ccsc3c2=O)cc1C | 10.2 | -4.8 | 1.9 | 1.4
COc1ccc(CN2CCN(CCSc3ccc(C)cc3)CC2)c(OC)c1OC | 0.4 | -0.6 | 2.0 | 22.9
COc1ccc(N2C(=S)N=C(Nc3ccccc3)C23CCCCC3)cc1 | 19.6 | 13.9* | -0.3 | 12.4
Cn1nc(N2CCN(S(=O)(=O)c3ccccc3)CC2)c(=O)n(C)c1=O | 1.8 | -2.8 | -2.2 | ·
CC(OC(=O)c1cccc(-n2cnnn2)c1)C(=O)NCc1ccccc1 (stereo not given) | 4.2 | -2.9 | -1.3 | 20.5
O=C(N/N=C/c1ccc([N+](=O)[O-])s1)c1ccncc1 | -31.7 | -0.4 | -0.3 | -86.8*
COc1cccc(-n2nc(C(=O)Nc3ccc4c(c3)OCO4)c3ccccc3c2=O)c1 | 17.4 | 1.9 | 1.3 | 9.0
COc1c(S(=O)(=O)N2CCN(C(=O)c3ccco3)CC2)ccc(Cl)c1Cl | 2.4 | -1.0 | -0.5 | 24.1
CCOC(=O)Cn1c(=N)n(CCOc2ccc3ccccc3c2)c2ccccc21 | -5.2 | 9.6* | 9.5 | 23.2
Cc1ccc([C@H]2N[C@]3(CCCN(Cc4ccc(Cl)cc4)C3=O)[C@H]3C(=O)N(Cc4ccccc4)C(=O)[C@@H]23)cc1 | 6.7 | 0.8 | · | ·
CC(=O)NC(=S)NNC(=O)C(c1ccccc1)c1ccccc1 | 4.9 | -2.9 | -0.7 | -86.8*
O=C(COc1ccc(Cl)cc1Cl)Nc1ccc(Cl)cn1 | 3.7 | 8.1 | 2.3 | 44.3
COc1ccc(C)c2sc(N(CCN(C)C)C(=O)/C=C/c3cccs3)nc12 | -2.1 | 28.9* | 26.0 | 4.5
CCc1ccc(NC(=O)Cn2nc(C(F)(F)F)c3c2CCC3)cc1 | -1.6 | 9.2* | -0.5 | -1.4
Nc1nonc1C(=O)N/N=C/c1cc(Br)ccc1O | · | · | 7.7 | -88.7*
CCCCOc1ccc(C(=O)N/C(=C\c2cccc([N+](=O)[O-])c2)C(=O)OCCC)cc1 | 16.2 | 8.8* | 2.9 | 23.4
COc1ccc(NC(=O)CCn2c(=S)[nH]c3ccccc3c2=O)cc1 | 8.4 | 8.6* | -0.2 | 14.7
COc1ccc(/C=N/NC(=O)c2nc(Cl)c(Cl)c(N)c2Cl)cc1COc1ccc(F)cc1F | -7.7 | 10.6* | 7.3 | -2.6
CCOc1ccccc1NC(=O)COC(=O)C(Cc1ccccc1)NC(=O)c1ccco1 (stereo not given) | 16.2 | -0.9 | -1.3 | ·
O=C1COc2ccc(C(=O)COC(=O)c3ccc(S(=O)(=O)C(F)F)cc3)cc2N1 | 23.1 | -4.3 | 1.6 | -94.0*
Cc1csc(=O)n1CCC(=O)OCc1nnc(-c2ccc(Cl)cc2)o1 | 0.8 | 3.6 | -0.6 | ·
COCCCn1c(SCCc2ccccc2)nc2cc(OC)c(OC)cc2c1=N | 14.2 | 9.4* | 30.8 | -0.8
CC(C)(C(=O)N1CCC1(C)C(=O)NC1Cc2ccccc2C1)c1ccccc1 (stereo not given) | -5.0 | -0.1 | · | ·
CCOc1ccc(Oc2ccccc2NC(=O)CN2C(=O)NC3(CCCC3)C2=O)cc1 | -2.9 | -2.8 | -0.6 | -4.8
SMILES | MC4R antagonist | MC4R barr agon | NTR1 ag | AI-2 QS mod
CCC(Oc1ccccc1)C(=O)Nc1cc(C)on1 (stereo not given) | 1.0 | -0.1 | -1.4 | -2.2
CCC1=C(c2cc(OC)c(OC)c(OC)c2)C2(CCCC2)C(=O)O1 | 7.1 | 0.1 | -5.9 | 24.6
C=CCn1c(SCC(=O)Nc2nccs2)nnc1-c1cc2cccc(OC)c2o1 | 1.0 | 9.3* | 1.3 | 7.7
O=C(CSc1nnc(-c2ccc(Br)cc2)o1)Nc1cccc2ccccc12 | 5.2 | 9.1* | -0.3 | 16.3
Cc1ccc(OCC(=O)Nc2ccc(NC(=O)c3ccccc3)c(C)c2)cc1 | 9.8 | 4.5 | 4.8 | 39.0
CC1CN(S(=O)(=O)c2csc(C(=O)Nc3ccccc3)c2)CC(C)O1 (stereo not given) | 3.3 | -1.9 | -1.1 | 28.6
CCOC(=O)c1c(C)n(C)c2ccc(OCC(O)CN3CCCCCC3)cc12 (stereo not given) | -1.6 | -0.3 | 1.8 | 24.2
O=C(O)c1cccc(NC(CNS(=O)(=O)c2ccc(Cl)cc2)c2ccccc2)c1 (stereo not given) | 10.8 | -1.3 | 0.5 | 29.9
CCOc1ccc(NC(=O)/C(C#N)=C\c2ccc(N3CCCC3)c(C)c2)cc1 | 0.2 | 13.2* | · | ·
CCOc1ccc2ccccc2c1C1NC(=S)N(C)C(C)=C1C(=O)OC (stereo not given) | 9.8 | 3.3 | 2.7 | -0.5
COc1ccc(Cn2c(-c3ccccc3)nc3c(c(=O)c4ccccc4n3C)c2=O)cc1 | 1.1 | -0.1 | 12.9 | 20.5
Cn1cnnc1SCC(=O)Nc1ccc(S(N)(=O)=O)cc1 | -1.8 | 0.5 | 0.1 | 14.5
CCC1(c2ccccc2)NC(=O)N(CC(=O)NNC(=O)c2ccoc2C)C1=O (stereo not given) | 12.3 | 0.5 | 0.3 | 3.1
N#C/C(=C(/O)COC(=O)COc1cccc(Br)c1)c1nc2ccccc2[nH]1 | 6.1 | 19.9* | 1.0 | 13.0
O=C(O)c1ccc(N=Cc2c(O)ccc3oc4c(c23)CCCC4)cc1 | 3.2 | 1.9 | 3.6 | 2.4
COc1ccc2nc(NC(=O)CSCC(=O)Nc3cc(C)on3)sc2c1 | 6.8 | -3.4 | -0.8 | 12.4
O=C(NCC(c1ccco1)N1CCN(c2ccc(F)cc2)CC1)OCc1ccccc1 (stereo not given) | 5.2 | 8.3* | 0.2 | 36.5
CCOc1ccc(OCc2ccc(C(=O)N3N=C(C(F)F)CC3(O)C(F)F)o2)cc1 (stereo not given) | 3.2 | 8.2 | 0.1 | 24.0
Cn1c(SCC(=O)Nc2ccccc2)nnc1-c1ccc(NC(=O)CCc2ccccc2)cc1 | -0.5 | 9.3* | 7.1 | 16.1
Cc1ccc(Nc2cc(C)nn2-c2nc(C)cc(=O)[nH]2)cc1 | 13.3 | -3.4 | 18.9 | -159.6*
COc1cccc(CNC(=O)c2ccc(NS(=O)(=O)c3ccc4[nH]c(=O)[nH]c4c3)cc2)c1 | 0.0 | -1.0 | 0.6 | ·
CCn1c2ccccc2c2cc(NC(=O)CSc3nnnn3-c3ccccc3)ccc21 | 7.2 | 8.7* | -1.4 | 39.4
Cc1ccc(Nc2cc(C)nn2-c2nc(C)cc(C)n2)cc1 | -0.4 | -0.8 | 6.4 | 17.2
COc1ccc(C(CNC(=O)c2cccc(S(=O)(=O)Nc3ccc(F)cc3)c2)N2CCOCC2)cc1 (stereo not given) | 0.2 | -1.0 | · | ·
CCCOc1ccc(C(=O)c2ccccc2C(=O)O)cc1OCCC | 6.8 | 1.7 | 0.9 | 15.4
SMILES | MC4R antagonist | MC4R barr agon | NTR1 ag | AI-2 QS mod
CC(=O)c1nn(-c2cccc(Br)c2)cc1C(=O)c1ccccc1 | 1.3 | 9.4* | 2.7 | 2.3
COc1nnc(-c2ccc(N3CCCCC3)c(NC(=O)COc3ccccc3)c2)c2ccccc12 | -0.8 | 1.2 | · | ·
Cc1ccc(Nc2cc(C)nc(NCc3ccccc3)n2)cc1 | 12.5 | -0.4 | 13.5 | -91.6*
CNC(=O)c1c[nH]c2ccc(S(=O)(=O)Nc3cccc(SC)c3)cc2c1=O | 18.6 | -1.3 | 1.1 | 4.9
Cc1cc(C)nc(SCC(=O)Nc2ncc(Cc3cccc(Cl)c3Cl)s2)n1 | -7.2 | 8.8* | 2.2 | 29.2
N#CCC(CNc1ncc(C(F)(F)F)cc1Cl)OC(=O)c1ccc(Cl)cc1 (stereo not given) | -0.1 | 0.0 | 8.4 | 13.1
